Results on 9 molecules are retold here after ChEMBL document CHEMBL2150918, “Discovery of new scaffolds for rational design of HCV NS5B polymerase inhibitors” (Eur J Med Chem, 2012).

Calls of active or inactive are those of the source. The rule behind the calls is not given here. Where only a bound is given, the exact number is not on record here.

Data set [1] concerns Hepatitis C virus. In words: Inhibition of wild type recombinant C terminal His6-tagged HCV1b NS5B Cdelta21 RNA dependent RNA polymerase activity expressed in Escherichia coli JM109 (DE3) at 100 uM using poly rA/U12 template primer by liquid scintillation counting. Also noted: species or system Hepatitis C virus subtype 1b. Put shortly:
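Radiometric RdRp assay with wild-type NS5BCΔ21 (genotype 1b), C-terminal His6, Ni-NTA purified from E. coli JM109(DE3); poly rA/U12 template-primer. Compounds from 10 mM DMSO stocks, single-point at 100 µM. Started with 1.0 mM MnCl2, stopped with ice-cold 10% TCA/0.5 mM pyrophosphate. Incorporated radioactive UTP TCA-precipitated on GF-B filters, scintillation-counted; activity relative to DMSO control set at 100%.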

Data set [2] concerns Hepatitis C virus. In words: Inhibition of wild type recombinant C terminal His6-tagged HCV1b NS5B Cdelta21 RNA dependent RNA polymerase activity expressed in Escherichia coli JM109 (DE3) using poly rA/U12 template primer by liquid scintillation counting. The following applies: JM 109. Also noted: species or system Hepatitis C virus subtype 1b. Put shortly: (§1)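 Radiometric RdRp assay with His6-tagged NS5BCΔ21 (wild type or P495L, M423T, M414T mutants) purified from E. coli JM109(DE3) by Ni-NTA. Template-primer poly rA/U12. Compounds diluted serially in DMSO. Started with 1.0 mM MnCl2, stopped with ice-cold 10% TCA plus 0.5 mM pyrophosphate. Incorporated UTP TCA-precipitated on GF-B filters and scintillation counted. Activity set relative to DMSO control. IC50 from nonlinear fit of 8–12 concentrations, duplicate, two independent experiments.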

Data set [3] deals with Hepatitis C virus. As to the kind of experiment: Inhibition of recombinant HCV1b NS5B Cdelta21 RNA dependent RNA polymerase P495L mutant TP1 binding site using poly rA/U12 template primer by liquid scintillation counting. More on the design: species or system Hepatitis C virus subtype 1b. Put shortly:
as §1

The subject of data set [4] is Hepatitis C virus. As to the kind of experiment: Inhibition of recombinant HCV1b NS5B Cdelta21 RNA dependent RNA polymerase M423T mutant TP2 binding site using poly rA/U12 template primer by liquid scintillation counting. Also noted: species or system Hepatitis C virus subtype 1b. Put shortly: as §1
Data set [5] relates to Hepatitis C virus. In words: Inhibition of recombinant HCV1b NS5B Cdelta21 RNA dependent RNA polymerase M414T mutant PP1 binding site using poly rA/U12 template primer by liquid scintillation counting. Also noted: species or system Hepatitis C virus subtype 1b. Summed up:
as §1

The test system of data set [6] is Hepatitis C virus. In words: Ratio of IC50 for recombinant HCV1b NS5B Cdelta21 RNA dependent RNA polymerase M423T mutant TP2 binding site to IC50 for wild type recombinant C terminal His6-tagged HCV1b NS5B Cdelta21 RNA dependent RNA polymerase. More on the design: species or system Hepatitis C virus subtype 1b.
Data set [7] deals with Hepatitis C virus. In words: Ratio of IC50 for recombinant HCV1b NS5B Cdelta21 RNA dependent RNA polymerase P495L mutant TP1 binding site to IC50 for wild type recombinant C terminal His6-tagged HCV1b NS5B Cdelta21 RNA dependent RNA polymerase. Also noted: species or system Hepatitis C virus subtype 1b.
Data set [8] relates to Hepatitis C virus. As to the kind of experiment: Ratio of IC50 for recombinant HCV1b NS5B Cdelta21 RNA dependent RNA polymerase M414T mutant PP1 binding site to IC50 for wild type recombinant C terminal His6-tagged HCV1b NS5B Cdelta21 RNA dependent RNA polymerase. More on the design: species or system Hepatitis C virus subtype 1b.
Data set [9] can be described thus: Cytotoxicity against BHK cells assessed as cell viability by firefly luciferase reporter gene assay. It counts as cell-based, Mesocricetus auratus. To be noted: hamster. Put shortly:
(§2)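 BHK-NS5B-FRLuc reporter cells (DMEM, 10% heat-inactivated FBS, G418 1 mg/mL, blasticidin 10 µg/mL, 37°C, 5% CO2) treated with 100 µM compound or matching 1% DMSO for 42 hr. Lysates read by dual luciferase. Viability taken as firefly signal versus DMSO. Polymerase inhibition taken as percent reduction of Renilla/firefly ratio versus DMSO. At least three independent experiments in duplicate.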
A general note: In a reporter assay the amount or activity of a reporter protein is the signal.

A further data set relates to BHK. As to the kind of experiment: Inhibition of intracellular HCV NS5B RNA dependent RNA polymerase activity expressed in BHK cells at 100 uM after 42 hrs by renilla luciferase reporter gene assay. It counts as cell-based. To be noted: Hepacivirus hominis. Put shortly: as §2

As for `C/C(=N\Nc1ncnc2ccccc12)C(=O)O`, the inhibition – broadly, the percentage by which the read-out fell short of the control – at 100 µM with Hepatitis C virus [1] is at least 50%. Besides, the IC50 (commonly the concentration at which inhibition is half-maximal) with Hepatitis C virus [2] was found to be 16 µM; with Hepatitis C virus [3] it was 14.2 µM; in the data set with Hepatitis C virus [4], 127 µM; with Hepatitis C virus [5], 22.9 µM. The “Ratio IC50” value is listed as 7.9 in the data set with Hepatitis C virus [6], “<=1.4” in the data set on Hepatitis C virus [7] and “<=1.4” in the data set on Hepatitis C virus [8]. In [9], the half-maximal cytotoxic concentration (CC50) (usually the concentration that lowers cell viability or growth by half) is above 100 µM. For the same molecule, in the data set with BHK, the inhibition is 62.4%.

For `COc1cc(O)c2c(c1)oc(=O)c1c3cc(O)c(O)cc3oc21` [WEDELOLACTONE], the IC50 with Hepatitis C virus [2] is 34 µM.

For the molecule `COc1cc(/C=N/Nc2ccccc2C(=O)O)cc(Br)c1O`, the inhibition at 100 µM in the data set with Hepatitis C virus [1] was at least 50%. Besides, the IC50 with Hepatitis C virus [2] was found to be 20.3 µM; with Hepatitis C virus [3], 19.2 µM; in the data set with Hepatitis C virus [4] it was 172 µM; in the data set on Hepatitis C virus [5], 23.7 µM. Further, the “Ratio IC50” value in the data set on Hepatitis C virus [6] is listed as 8.5; in the data set with Hepatitis C virus [7] it was “<=1.4”; in the data set on Hepatitis C virus [8], “<=1.4”. Moreover, the 50% cytotoxic concentration (CC50) in data set [9] is above 100 µM. In the data set with BHK, this molecule displayed an inhibition of 57.8%.

In the case of `Cn1cc(C(=O)N2CCN(C(=O)c3ccc(F)cc3F)CC2)c2nn(-c3ccccc3)c(=O)c-2c1`, the inhibition at 100 µM with Hepatitis C virus [1] is at least 50%. The IC50 with Hepatitis C virus [2] was 39.5 µM; with Hepatitis C virus [3], 41 µM; with Hepatitis C virus [4], above 250 µM; in the data set on Hepatitis C virus [5] it was 44.8 µM. Besides, the “Ratio IC50” value with Hepatitis C virus [6] is above 4.5; in the data set on Hepatitis C virus [7], “<=1.4”; in the data set on Hepatitis C virus [8] it was “<=1.4”. Also, in data set [9], the CC50 was above 100 µM. In the data set on BHK, this molecule had an inhibition of 43.3%.

As for `O=C(O)c1ccc(Nc2nnc(-c3ccccc3)c(=O)[nH]2)cc1O`, the inhibition at 100 µM with Hepatitis C virus [1] was at least 50%. Moreover, the 50% inhibitory concentration (IC50) was 46.2 µM with Hepatitis C virus [2], 40.6 µM in the data set with Hepatitis C virus [3], above 250 µM in the data set with Hepatitis C virus [4] and 52.1 µM with Hepatitis C virus [5]. The entries for the “Ratio IC50” value in the data set on Hepatitis C virus [6], in the data set on Hepatitis C virus [7] and in the data set on Hepatitis C virus [8] were above 4.5, “<=1.4” and “<=1.4”, respectively. In data set [9], the CC50 is above 100 µM. Moreover, the inhibition in the data set with BHK was 45.1%.

As to `CC1CS(=O)(=O)N(c2ccc(S(=O)(=O)Nc3cccc4cccnc34)cc2)C1=O` (stereo unspecified), the inhibition at 100 µM in the data set with Hepatitis C virus [1] is at least 50%. Also, the IC50 in the data set on Hepatitis C virus [2] was 36.7 µM; in the data set on Hepatitis C virus [3], 43 µM; in the data set with Hepatitis C virus [4], above 250 µM; in the data set on Hepatitis C virus [5], 36.1 µM. The “Ratio IC50” value in the data set with Hepatitis C virus [6] was above 4.5; in the data set with Hepatitis C virus [7], “<=1.4”; in the data set on Hepatitis C virus [8], “<=1.4”. In data set [9], the half-maximal cytotoxic concentration (CC50) was above 100 µM. For the same molecule, the inhibition in the data set with BHK stood at 40.5%.

`CCOC(=O)/C(C#N)=C\c1cn(CCC(=O)O)nc1-c1ccc(F)cc1`: in the data set on Hepatitis C virus [1], the inhibition at 100 µM is at least 50%. Besides, the half-maximal inhibitory concentration (IC50) in the data set on Hepatitis C virus [2] was 33 µM; with Hepatitis C virus [3] it was 34.3 µM; in the data set with Hepatitis C virus [4], above 250 µM; with Hepatitis C virus [5], 28.6 µM. For the same molecule, the figures for the “Ratio IC50” value in the data set on Hepatitis C virus [6], with Hepatitis C virus [7] and in the data set with Hepatitis C virus [8] were above 4.5, “<=1.4” and “<=1.4”, respectively. For the same molecule, the CC50 in data set [9] was above 100 µM. Further, the inhibition in the data set with BHK was found to be 44.2%.

Take `O=C(CCS(=O)(=O)c1ccccc1)N1CCN(C(=O)CCS(=O)(=O)c2ccccc2)CC1`: the inhibition at 100 µM with Hepatitis C virus [1] was at least 50%. Also, the IC50 in the data set with Hepatitis C virus [2] is 33.1 µM; with Hepatitis C virus [3], 33.5 µM; with Hepatitis C virus [4] it was above 250 µM; with Hepatitis C virus [5] it was 37.8 µM. Also, the “Ratio IC50” value is listed as above 4.5 with Hepatitis C virus [6], “<=1.4” in the data set with Hepatitis C virus [7] and “<=1.4” in the data set with Hepatitis C virus [8]. In [9], the 50% cytotoxic concentration (CC50) is above 100 µM. The same molecule gave an inhibition in the data set with BHK of 42.1%.

With `Cc1cc(O)c(C(c2ccc(Cl)c(Cl)c2)c2c(O)cc(C)oc2=O)c(=O)o1`, the inhibition at 100 µM in the data set with Hepatitis C virus [1] was at least 50%. Further, the IC50 with Hepatitis C virus [2] was 56.8 µM; in the data set on Hepatitis C virus [3], 63.8 µM; with Hepatitis C virus [4], above 250 µM; in the data set on Hepatitis C virus [5], 62.4 µM. For the same molecule, the “Ratio IC50” value with Hepatitis C virus [6] is above 4.5; in the data set on Hepatitis C virus [7], “<=1.4”; in the data set on Hepatitis C virus [8] it was “<=1.4”. The CC50 in data set [9] is above 100 µM. Besides, the inhibition entry with BHK is “inactive”.
